Holding throughout (format): cell-based
Assay [1] deals with Hs578T cells. In words: Transwell invasion assay. To be noted: dose series, Figure 4d.
Assay [2] has as its system MDA-MB-231 cells. The assay is described as follows: Cell proliferation assay. The conditions noted are these: MDA-MB-231, NSC23766 treatment; Supplementary Figure 4.
For assay [3], the system named is Hs578T cells. The assay is described as follows: Cell proliferation assay. The conditions noted are these: NSC23766 treatment, Supplementary Figure 4.
For assay [4], the system named is MDA-MB-231 cells. In words: Transwell invasion assay. Put shortly: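 MDA-MB-231 breast cancer cells were obtained from ATCC and verified by SNP-CGH for characteristic cytogenetic changes. The panel included empty-vector parental cells and cells overexpressing full-length human NCKAP1 from a lentiviral vector. Cells were exposed to the RAC1-inhibitor test compound, with a dose series in one set. Invasion was read out in Transwell invasion assays run as previously described.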

Assay [5] relates to WASF3. The assay is described as follows: Western blotting of WASF3 complex protein levels. To be noted: MDA-MB-231 and Hs578T cells, western blot; Figure 4e. Background: Immunoblotting shows a protein as a band on a membrane.
Assay [6] concerns the target WASF3 complex (Homo sapiens, UniProt Q7L576). The assay is described as follows: Immunoprecipitation of the WASF3 complex. To be noted: IP of WASF3 from MDA-MB-231 cells, Figure 4f.

From publication PMC5010469 (Cancer research, 2016) come the findings set out here.

Molecules are shown by their SMILES.

Sequence of WASF3 complex (Q7L576 whole entry, one chain of several): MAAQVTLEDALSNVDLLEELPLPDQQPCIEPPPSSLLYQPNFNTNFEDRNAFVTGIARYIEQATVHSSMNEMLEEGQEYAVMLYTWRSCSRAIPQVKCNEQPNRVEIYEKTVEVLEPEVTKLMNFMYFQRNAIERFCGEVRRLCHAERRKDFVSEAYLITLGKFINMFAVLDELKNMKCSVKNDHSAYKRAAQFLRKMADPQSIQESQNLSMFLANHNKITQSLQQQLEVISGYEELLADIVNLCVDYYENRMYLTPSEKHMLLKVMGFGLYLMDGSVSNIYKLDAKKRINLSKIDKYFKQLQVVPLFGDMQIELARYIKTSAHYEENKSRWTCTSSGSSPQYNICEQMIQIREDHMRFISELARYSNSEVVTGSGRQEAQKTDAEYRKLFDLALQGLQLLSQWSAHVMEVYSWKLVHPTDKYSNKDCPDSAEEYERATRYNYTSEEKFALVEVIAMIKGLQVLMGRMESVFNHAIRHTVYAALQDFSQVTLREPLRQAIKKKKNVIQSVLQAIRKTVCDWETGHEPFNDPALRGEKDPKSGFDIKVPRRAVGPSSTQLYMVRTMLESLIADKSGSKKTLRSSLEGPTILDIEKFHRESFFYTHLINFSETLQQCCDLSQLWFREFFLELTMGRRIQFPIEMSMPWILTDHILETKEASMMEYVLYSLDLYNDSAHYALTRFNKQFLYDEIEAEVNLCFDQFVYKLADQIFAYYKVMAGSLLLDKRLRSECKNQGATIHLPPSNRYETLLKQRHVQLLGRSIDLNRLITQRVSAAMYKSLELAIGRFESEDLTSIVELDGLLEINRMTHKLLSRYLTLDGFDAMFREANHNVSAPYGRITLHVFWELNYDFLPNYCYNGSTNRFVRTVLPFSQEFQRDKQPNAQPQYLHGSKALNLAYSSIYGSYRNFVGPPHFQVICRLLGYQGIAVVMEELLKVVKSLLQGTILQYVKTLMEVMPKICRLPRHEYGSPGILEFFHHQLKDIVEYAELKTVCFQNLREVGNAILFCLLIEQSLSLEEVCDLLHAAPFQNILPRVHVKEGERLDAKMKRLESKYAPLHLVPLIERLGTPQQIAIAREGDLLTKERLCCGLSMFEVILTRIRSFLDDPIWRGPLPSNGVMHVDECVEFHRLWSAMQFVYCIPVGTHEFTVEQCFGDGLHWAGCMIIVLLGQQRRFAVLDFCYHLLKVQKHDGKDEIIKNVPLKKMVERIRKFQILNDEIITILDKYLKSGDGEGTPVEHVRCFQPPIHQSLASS

As for `CCN(CC)CCCC(C)Nc1nc(C)cc(Nc2ccc3nc(C)cc(N)c3c2)n1` (stereo not shown) [NSC23766], the effect on invasion result in assay [1] is recorded as “dose-dependent reduction in invasion”; in assay [4] (MDA-MB-231, dose series, Figure 4d), “dose-dependent reduction in invasion”; in assay [4] (MDA-MB-231 cells overexpressing NCKAP1, Transwell, Figure 4h), “significant reduction in invasion”; in assay [4] (MDA-MB-231 parental cells containing the empty vector (EV), Transwell, Figure 4h), “significant reduction in invasion”. Further, the “effect on cell proliferation” value in assay [2] and in assay [3] was “without affecting cell proliferation” in each case. In assay [5], the “protein levels of WASF3, NCKAP1 and RAC1” value was “does not affect protein levels of either WASF3, NCKAP1 or RAC1”. The “RAC1 binding to the WASF3 complex” value in assay [6] (high dose 50 µM) was “significantly inhibited”. Also, in assay [6] (high dose 50 µM), the WASF3 phosphorylation entry is recorded as “significantly inhibited”. Moreover, in assay [6], the “engagement of NCKAP1 with the WASF3 complex” value was “does not disrupt engagement of NCKAP1 with the WASF3 complex”.
